Assay [1] concerns the target Intercellular adhesion molecule (ICAM-1), Integrin alpha-L/beta-2 (Homo sapiens) (UniProt P20701+P05362+P05107). Kind of assay: Inhibition of HL-60 cell adhesion mediated by interaction of LFA-1 and ICAM-1. As to conditions: concentration not given here. The format is functional, cell-based. Also on record: concentration or dose not given beside the values. Summed up: (§1)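 HL60 cells (LFA-1 positive, Mac-1 negative by FACS) were fluorochrome-labeled and added to immunoaffinity-purified recombinant soluble ICAM-1 immobilized on plastic. Incubation was 40 min at 37 °C, and nonadherent cells were washed off. Adherence was read on a fluorescence concentration analyzer. Values are IC50 (μM) or % inhibition at 10 μM, each from one assay run in five replicates.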

Assay [2] deals with T1, Intercellular adhesion molecule (ICAM-1), Integrin alpha-L/beta-2 (Homo sapiens, UniProt P05107+P05362+P20701). In words: Inhibition of HL-60 cell adhesion to purified ICAM-1 by LFA-1. The format is functional, cell-based. Summed up: as §1
T1 sequence (P20701 whole entry): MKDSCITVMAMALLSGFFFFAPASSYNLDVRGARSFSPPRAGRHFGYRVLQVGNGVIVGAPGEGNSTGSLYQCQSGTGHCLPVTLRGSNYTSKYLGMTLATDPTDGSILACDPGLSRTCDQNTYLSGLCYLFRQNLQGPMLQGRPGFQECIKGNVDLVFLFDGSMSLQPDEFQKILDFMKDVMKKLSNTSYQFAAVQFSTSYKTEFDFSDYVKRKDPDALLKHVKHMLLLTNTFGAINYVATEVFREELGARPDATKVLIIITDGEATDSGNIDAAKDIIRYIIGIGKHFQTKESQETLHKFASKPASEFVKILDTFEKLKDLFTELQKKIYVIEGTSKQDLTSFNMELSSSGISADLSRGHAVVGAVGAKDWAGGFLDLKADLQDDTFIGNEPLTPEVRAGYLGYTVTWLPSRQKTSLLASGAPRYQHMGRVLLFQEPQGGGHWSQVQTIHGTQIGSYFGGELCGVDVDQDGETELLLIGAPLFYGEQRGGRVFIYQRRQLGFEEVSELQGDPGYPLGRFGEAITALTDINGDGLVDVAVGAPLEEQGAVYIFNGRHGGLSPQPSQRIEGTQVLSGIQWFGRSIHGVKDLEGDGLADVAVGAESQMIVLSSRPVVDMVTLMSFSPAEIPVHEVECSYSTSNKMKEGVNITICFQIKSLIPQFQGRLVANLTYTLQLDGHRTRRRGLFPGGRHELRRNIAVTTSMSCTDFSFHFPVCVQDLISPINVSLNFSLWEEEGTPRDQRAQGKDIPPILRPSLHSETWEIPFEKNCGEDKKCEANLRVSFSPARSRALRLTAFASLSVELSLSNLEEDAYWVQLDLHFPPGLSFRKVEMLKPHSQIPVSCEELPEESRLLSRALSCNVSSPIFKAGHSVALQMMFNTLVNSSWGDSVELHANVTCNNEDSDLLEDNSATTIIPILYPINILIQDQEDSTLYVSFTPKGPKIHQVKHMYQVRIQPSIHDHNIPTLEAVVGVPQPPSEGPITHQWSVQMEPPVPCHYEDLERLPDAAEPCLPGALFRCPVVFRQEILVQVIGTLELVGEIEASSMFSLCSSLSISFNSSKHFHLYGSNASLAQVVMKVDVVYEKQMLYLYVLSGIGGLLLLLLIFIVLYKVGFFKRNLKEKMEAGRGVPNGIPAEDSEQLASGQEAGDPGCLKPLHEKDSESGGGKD
T1 sequence (P05362 whole entry): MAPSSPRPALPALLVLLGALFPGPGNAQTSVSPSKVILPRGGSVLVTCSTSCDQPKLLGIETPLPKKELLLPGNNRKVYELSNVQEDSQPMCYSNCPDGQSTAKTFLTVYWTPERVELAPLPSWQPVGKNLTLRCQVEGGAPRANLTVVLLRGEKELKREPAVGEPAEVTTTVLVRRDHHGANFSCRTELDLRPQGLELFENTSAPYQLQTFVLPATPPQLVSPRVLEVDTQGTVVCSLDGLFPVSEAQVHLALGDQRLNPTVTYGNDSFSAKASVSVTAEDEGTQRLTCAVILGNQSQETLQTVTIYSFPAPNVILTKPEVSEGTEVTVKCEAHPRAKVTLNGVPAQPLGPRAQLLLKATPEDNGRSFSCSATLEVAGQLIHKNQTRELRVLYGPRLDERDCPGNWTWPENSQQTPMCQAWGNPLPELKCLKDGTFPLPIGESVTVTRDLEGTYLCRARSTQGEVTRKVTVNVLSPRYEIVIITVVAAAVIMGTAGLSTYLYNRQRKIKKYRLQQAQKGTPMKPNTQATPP
T1 sequence (P05107 whole entry): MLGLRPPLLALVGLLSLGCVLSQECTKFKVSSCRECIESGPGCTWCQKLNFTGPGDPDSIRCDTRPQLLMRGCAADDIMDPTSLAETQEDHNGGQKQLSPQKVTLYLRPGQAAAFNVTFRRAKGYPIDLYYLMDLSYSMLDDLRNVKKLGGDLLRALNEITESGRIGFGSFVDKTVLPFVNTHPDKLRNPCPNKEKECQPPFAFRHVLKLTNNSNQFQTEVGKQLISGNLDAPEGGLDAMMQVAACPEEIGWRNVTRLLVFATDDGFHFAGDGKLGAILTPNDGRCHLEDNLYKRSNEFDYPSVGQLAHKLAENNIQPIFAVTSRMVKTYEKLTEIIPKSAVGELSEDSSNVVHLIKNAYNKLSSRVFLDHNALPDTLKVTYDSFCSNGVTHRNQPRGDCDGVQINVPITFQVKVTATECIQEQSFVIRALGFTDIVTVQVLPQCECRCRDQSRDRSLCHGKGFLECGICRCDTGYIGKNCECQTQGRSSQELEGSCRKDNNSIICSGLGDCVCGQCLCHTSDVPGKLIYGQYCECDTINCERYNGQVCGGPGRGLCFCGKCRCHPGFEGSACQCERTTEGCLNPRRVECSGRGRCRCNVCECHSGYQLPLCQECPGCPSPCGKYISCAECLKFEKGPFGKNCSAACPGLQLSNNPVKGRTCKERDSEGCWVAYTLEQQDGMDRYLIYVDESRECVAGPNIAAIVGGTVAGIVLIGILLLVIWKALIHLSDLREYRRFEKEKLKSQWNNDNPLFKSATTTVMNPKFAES
Assay [3] relates to HL-60. In words: The concentration of compound required to inhibit 50% interaction (IC50 ) was measured on LFA-1/ICAM-1 mediated cells using cell/cell adherence assay on the HL60/U937 test system. In kind it is functional, cell-based. As to conditions: Homo sapiens.
For another assay, the target named is Integrin alpha-M/beta-2 (Homo sapiens, UniProt P05107+P11215). Kind of assay: Inhibition of neutrophil cell Mac-1 mediated adhesion to purified ICAM-1, no effect up to 20 […]. In kind it is functional, cell-based.
Integrin alpha-M/beta-2, sequence (P05107 23-769 limits assumed, other chains not shown): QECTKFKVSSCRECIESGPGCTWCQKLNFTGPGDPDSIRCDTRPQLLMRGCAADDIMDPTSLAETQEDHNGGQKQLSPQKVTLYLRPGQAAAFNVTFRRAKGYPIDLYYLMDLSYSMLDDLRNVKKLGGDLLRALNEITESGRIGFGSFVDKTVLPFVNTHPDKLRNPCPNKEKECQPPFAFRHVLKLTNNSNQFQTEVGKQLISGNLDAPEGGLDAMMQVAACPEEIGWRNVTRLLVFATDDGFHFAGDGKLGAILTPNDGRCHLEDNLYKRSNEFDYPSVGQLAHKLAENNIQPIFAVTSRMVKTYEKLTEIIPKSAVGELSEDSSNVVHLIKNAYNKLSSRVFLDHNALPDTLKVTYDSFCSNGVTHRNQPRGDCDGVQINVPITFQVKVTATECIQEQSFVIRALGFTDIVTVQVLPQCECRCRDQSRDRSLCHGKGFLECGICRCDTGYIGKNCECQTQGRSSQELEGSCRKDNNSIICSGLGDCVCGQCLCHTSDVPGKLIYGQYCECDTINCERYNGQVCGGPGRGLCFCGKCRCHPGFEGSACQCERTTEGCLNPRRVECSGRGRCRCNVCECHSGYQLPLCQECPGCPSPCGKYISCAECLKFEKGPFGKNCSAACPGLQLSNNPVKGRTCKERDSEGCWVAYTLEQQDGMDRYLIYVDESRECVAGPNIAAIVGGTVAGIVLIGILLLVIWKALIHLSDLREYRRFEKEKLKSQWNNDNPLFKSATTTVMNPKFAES
Assay [4] has as its target T1, Intercellular adhesion molecule (ICAM-1), Integrin alpha-L/beta-2. In words: Inhibition of LFA-1 mediated HL60 cell adhesion to ICAM-1. In kind it is cell-based, HL-60. Summed up:
as §1

Assay [5] in a line: The inhibitory activity was measured on VLA-4/VCAM-1 mediated cells using cell/cell adherence assay on the Ramos/IL-1beta HUVEC test system; no effect up to 20 pM. In kind it is functional, cell-based. As to conditions: in the assay text read “20 µM” for “20 pM”. Summed up: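 Cell/cell adhesion used VLA-4-expressing Ramos B lymphoblastoid cells and HUVEC stimulated overnight with IL-1β to express VCAM-1. Adherence was quantified by fluorescence.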

In assay [6] the test system is HL-60. Kind of assay: The inhibitory activity was measured on sLex/E-selectin mediated cells using cell/cell adherence assay on the HL60/IL-1beta HUVEC test system; no effect up to 20 µM. As to conditions: Homo sapiens.

For `CCc1c(C(=O)NCCCn2ccnc2)cnn1-c1nc(-c2cccc(C(F)(F)F)c2)cs1`, the inhibition – broadly, the percentage by which the read-out fell short of the control – in assay [1] is 34%.
Still for that read-out and setting: next, `CCc1c(C(=O)NCCCN2CCCC2=O)cnn1-c1nc(-c2cccc(C(F)(F)F)c2)cs1`: 10%.
Take `CCc1c(C(=O)NCCCO)cnn1-c1nc(-c2cccc(C(F)(F)F)c2)cs1`: the IC50 (as a rule, the midpoint of a concentration-inhibition curve) in assay [2] worked out at 3 µM.
For the compound `Cc1c(C(=O)NCCCCCO)cnn1-c1nc(-c2cccc(C(F)(F)F)c2)cs1`, in assay [1], the inhibition is 0%.
In assay [1], `Cc1ccc(-c2csc(-n3ncc(C(=O)NCCCO)c3C)n2)cc1` displayed an inhibition of 7%.
Same read-out and setting: next, `COCCCNC(=O)c1cnn(-c2nc(-c3cccc(C(F)(F)F)c3)cs2)c1C`: 48%.
As for `COc1cc(-c2csc(-n3ncc(C(=O)NCCCO)c3C)n2)cc(OC)c1OC`, in assay [1], the inhibition is 0%.
In assay [1], `CCOC(=O)CCCNC(=O)c1cnn(-c2nc(-c3cccc(C(F)(F)F)c3)cs2)c1C` yielded an inhibition of 0%.
Consider `Cc1c(C(=O)OCCCO)cnn1-c1nc(-c2cccc(C(F)(F)F)c2)cs1`, for which the inhibition in assay [1] worked out at 25%.
Still for that read-out and setting: next, `Cc1c(C(=O)NCCCO)cnn1-c1nc(-c2cccc(Cl)c2)cs1`: 20%; `Cc1c(C(=O)NCCCCO)cnn1-c1nc(-c2cccc(C(F)(F)F)c2)cs1`: 51%.
The same measure, in the same setting: next, `O=C(NCCCO)c1cnn(-c2nc(-c3cccc(C(F)(F)F)c3)cs2)c1C(F)(F)F`: 5%.
In the case of `Cc1c(C(=O)NCCCO)cnn1-c1nc(-c2cccc(C(F)(F)F)c2)cs1`, the IC50 was 5 µM in the assay on HL-60 [3]; 5 µM in assay [2]; “No effect” against Integrin alpha-M/beta-2; 5 µM in assay [4]; “No effect” in assay [5]; “No effect” with HL-60 [6].
In the case of `Cc1c(C(=O)NCCCO)cnn1-c1nc(-c2ccccc2)cs1`, the inhibition in assay [1] amounted to 5%.
Take `CCCc1c(C(=O)NCCCO)cnn1-c1nc(-c2cccc(C(F)(F)F)c2)cs1`: the inhibition in assay [1] came out at 26%.

For the origin of these results see ChEMBL document CHEMBL1128707, “Novel thiazole based heterocycles as inhibitors of LFA-1/ICAM-1 mediated cell adhesion” (J Med Chem, 1995).
